Test results from publication PMC4014002 (The FEBS journal, 2014).
Residue numbers refer to the chain shown, from its start. “And” between values parts separate entries of the source, which are not always exact repeats. Identical values can stand only once. Counter-ions that a name gives are not always drawn. Like-named read-outs stand apart in the source and are kept apart here. One block for each compound: values may come before it.

Tests used:
[1] = target: T1, human wild-type L-FABP T94T (Homo sapiens, UniProt P07148); assay: ANS displacement assay; assay type: binding
T1 sequence (P07148 1-127): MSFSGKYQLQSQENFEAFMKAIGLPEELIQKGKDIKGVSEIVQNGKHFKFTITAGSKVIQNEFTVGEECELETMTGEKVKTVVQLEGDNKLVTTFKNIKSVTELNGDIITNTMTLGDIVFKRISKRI

[2] = target: T2, human L-FABP T94A variant (Homo sapiens, UniProt P07148, T94A); assay: ANS displacement assay; assay type: binding
T2 sequence (P07148 1-127 T94A): T1 sequence (P07148 1-127) with T94A

[3] = target: T3, rat L-FABP (Rattus norvegicus, UniProt P02692); assay: Circular dichroism, ligand-induced secondary structure change; details: rat L-FABP 0.5 μM, 5 μM ligand, CD
T3 sequence (P02692 1-127): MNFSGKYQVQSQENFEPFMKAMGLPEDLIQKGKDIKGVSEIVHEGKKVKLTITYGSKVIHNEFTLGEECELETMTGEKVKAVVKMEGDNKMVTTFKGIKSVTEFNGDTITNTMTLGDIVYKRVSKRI
Outline: (§1)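 Recombinant delipidated L-FABP (0.5 μM, by amino acid analysis) in 10 mM potassium phosphate pH 7.4. Ligand added to 5 μM from a 500 μM ethanol stock, giving 1% ethanol final. Stirred 10 min at 25 °C, then scanned 185–250 nm. Ten scans were averaged, buffer/ligand/ethanol background subtracted and smoothed. Secondary structure was analysed by CONTIN against the SDP48 reference set, and % change was taken relative to protein alone.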

[4] = target: T2, human L-FABP T94A variant; assay: as above; details: T94A 0.5 μM, 5 μM ligand, CD
Outline: as §1

[5] = target: T1, human wild-type L-FABP T94T; assay: as above; details: T94T 0.5 μM, 5 μM ligand, CD
Outline: as §1

[6] = target: T3, rat L-FABP; assay: ANS binding to L-FABP
[7] = target: T2, human L-FABP T94A variant; assay: ANS binding to L-FABP
[8] = target: human L-FABP; details: human L-FABP bound one ANS; cited from earlier work
[9] = target: T1, human wild-type L-FABP T94T; assay: ANS binding to L-FABP
[10] = target: T94T and T94A; details: cited from earlier work
[11] = target: T3, rat L-FABP; assay: ANS displacement assay; assay type: binding
Outline: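 Recombinant rat L-FABP (500nM, quantified by amino acid analysis) incubated 10 min with ANS (35μM) at pH 7.4, then titrated with small ligand aliquots. ANS emission scanned 410–600nm (380nm excitation). % ANS fluorescence remaining plotted vs ligand concentration gives EC50.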

[12] = test system: L-FABP T94A variant human subjects; details: cited from earlier work
[13] = read-out: ANS Displacement – Ki, T94T 500nM, ANS 35μM, ND: no displacement
[14] = read-out: ANS Displacement – Ki, T94A 500nM, ANS 35μM, ND: no displacement
[15] = read-out: ANS Displacement – Ki, rat L-FABP 500nM, ANS 35μM, ND: no displacement

Compound: O=S(=O)(O)c1cccc2cccc(Nc3ccccc3)c12 [ANS, 1-anilinonaphthalene-8-sulfonic acid]
Kd [6]: 2500 ± 200 nM
Fluorescence emission Maximum ([6]; ANS bound to rat L-FABP): 477 nm
Bmax ([6]; forward titration, 500nM rat L-FABP): 1.4 and 1.42 ± 0.01
A.U./nM when fully bound (ANS fluorescence intensity/nM) ([6]; reverse titration, ANS 100nM, rat L-FABP): 0.8 A.U./nM and 0.78 ± 0.02 A.U./nM
Kd [7]: 2400 ± 100 nM
Fluorescence emission Maximum ([7]; ANS bound to T94A): 480 nm
A.U./nM when fully bound (ANS fluorescence intensity/nM) ([7]; reverse titration, ANS 100nM, T94A): 1.0 A.U./nM and 0.98 ± 0.04 A.U./nM
Kd [8]: 2000 nM
Kd [9]: 2300 ± 100 nM
Fluorescence emission Maximum ([9]; ANS bound to T94T): 480 nm
A.U./nM when fully bound (ANS fluorescence intensity/nM) ([9]; reverse titration, ANS 100nM, T94T): 1.0 A.U./nM and 1.03 ± 0.01 A.U./nM

Compound: CC(C)(Oc1ccc(C(=O)c2ccc(Cl)cc2)cc1)C(=O)O [fenofibric acid]
Ki, T94T compared with T94A [10]: same (or similar) Ki

Compound: CCCCC/C=C\C/C=C\C/C=C\C/C=C\CCCC(=O)O [Arachidonic acid, arachidonic acid]
Ki [1]: 113 ± 6 nM
Ki [2]: 108 ± 6 nM
Ki [11]: 110 ± 6 nM
change in secondary structure (L-FABP/ligand – L-FABP only) [4]: < 8%

Compound: CC(C)OC(=O)C(C)(C)Oc1ccc(C(=O)c2ccc(Cl)cc2)cc1 [fenofibrate]
lowering of elevated plasma triglyceride to basal levels [12]: less effective in lowering elevated plasma triglyceride to basal levels

Compound: CCCCCCCC/C=C\CCCCCCCC(=O)SCCNC(=O)CCNC(=O)[C@H](O)C(C)(C)COP(=O)(O)OP(=O)(O)OC[C@H]1O[C@@H](n2cnc3c(N)ncnc32)[C@H](O)[C@@H]1OP(=O)(O)O [Oleoyl CoA, Oleoyl Coenzyme A]
Ki [1, 13]: 1110 ± 40 nM
Ki [2, 14]: 1030 ± 20 nM
Ki [11, 15]: 2410 ± 120 nM

Compound: CCC=CCC=CCC=CCC=CC/C=C\CCCC(=O)O [Eicosapentaenoic acid, cis-5,8,11,14,17-eicosapentaenoic acid]
Ki [1]: 200 ± 30 nM
Ki [2]: 190 ± 10 nM
Ki [11]: 240 ± 30 nM

Compound: CC/C=C\C/C=C\C/C=C\C/C=C\C/C=C\C/C=C\CCC(=O)O [Docosahexaenoic acid, cis-4,7,10,13,16,19-docosahexaenoic acid]
Ki [1]: 72 ± 5 nM
Ki [2]: 65 ± 9 nM
Ki [11]: 81 ± 15 nM

Compound: CC(C)CCC[C@@H](C)CCC[C@@H](C)CCCC(C)CC(=O)O (stereo partly drawn) [phytanic acid]
Ki, T94T compared with T94A [10]: same (or similar) Ki

Compound: CCCCCCCCCCCCCCCCCC(=O)O [Stearic acid]
Ki [1]: 29 ± 2 nM
Ki [2]: 28 ± 1 nM
Ki [11]: 37 ± 4 nM

Compound: CCCCCCCC/C=C\CCCCCCCC(=O)O[C@H](COC(=O)CCCCCCCCCCCCCCC)COP(=O)(O)O [POPA, 1-palmitoyl-2-Oleoyl-sn-Glycero-3-Phosphate monosodium salt]
Ki [1, 13]: 2800 ± 300 nM
Ki [2, 14]: 2800 ± 200 nM
Ki [11, 15]: 9100 ± 800 nM

Results, then the compound that gave them:

Ki [1, 13]: 52 ± 7 nM
Ki [2, 14]: 36 ± 4 nM
Compound: CCCCCCCC/C=C\CCCCCCCC(=O)OC[C@@H](O)COP(=O)(O)O [LPA, Oleoyl-L-α-lysophosphatidic acid sodium salt]

change in secondary structure (L-FABP/ligand – L-FABP only) [3]: no or only small changes
change in secondary structure (L-FABP/ligand – L-FABP only) [4]: no or only small changes
change in secondary structure (L-FABP/ligand – L-FABP only) [5]: no or only small changes
Compound: CCCCCCCC/C=C\CCCCCCCC(=O)OC(CO)CO [2-OMG, 2-oleoyl glycerol]

change in secondary structure (L-FABP/ligand – L-FABP only) [3]: no or only small changes
change in secondary structure (L-FABP/ligand – L-FABP only) [4]: no or only small changes
change in secondary structure (L-FABP/ligand – L-FABP only) [5]: no or only small changes
Compound: CCCCCCCC/C=C\CCCCCCCC(=O)O[C@@H](CO)COC(=O)CCCCCCCCCCCCCCC [PODG, 1-palmitoyl-2-oleoyl-sn-glycerol]

Ki [1]: 38 ± 1 nM
Ki [2]: 43 ± 1 nM
Ki [11]: 48 ± 1 nM
Compound: CCCCCCCCCCCCCCCC(=O)O [Palmitic acid, palmitic acid]

Ki [1]: 113 ± 5 nM
Ki [2]: 132 ± 3 nM
Ki [11]: 81 ± 5 nM
Compound: CCCCC/C=C\C/C=C\CCCCCCCC(=O)O [Linoleic acid, linoleic acid]

Ki [11]: 43 ± 2 nM
Compound: CCCCCCCC/C=C\CCCCCCCC(=O)O [Oleic acid, oleic acid]
